Test [1] has as its target T1, Inhibitor of nuclear factor kappa-B kinase subunit epsilon (Homo sapiens, UniProt Q14164).
T1 sequence (Q14164 whole entry): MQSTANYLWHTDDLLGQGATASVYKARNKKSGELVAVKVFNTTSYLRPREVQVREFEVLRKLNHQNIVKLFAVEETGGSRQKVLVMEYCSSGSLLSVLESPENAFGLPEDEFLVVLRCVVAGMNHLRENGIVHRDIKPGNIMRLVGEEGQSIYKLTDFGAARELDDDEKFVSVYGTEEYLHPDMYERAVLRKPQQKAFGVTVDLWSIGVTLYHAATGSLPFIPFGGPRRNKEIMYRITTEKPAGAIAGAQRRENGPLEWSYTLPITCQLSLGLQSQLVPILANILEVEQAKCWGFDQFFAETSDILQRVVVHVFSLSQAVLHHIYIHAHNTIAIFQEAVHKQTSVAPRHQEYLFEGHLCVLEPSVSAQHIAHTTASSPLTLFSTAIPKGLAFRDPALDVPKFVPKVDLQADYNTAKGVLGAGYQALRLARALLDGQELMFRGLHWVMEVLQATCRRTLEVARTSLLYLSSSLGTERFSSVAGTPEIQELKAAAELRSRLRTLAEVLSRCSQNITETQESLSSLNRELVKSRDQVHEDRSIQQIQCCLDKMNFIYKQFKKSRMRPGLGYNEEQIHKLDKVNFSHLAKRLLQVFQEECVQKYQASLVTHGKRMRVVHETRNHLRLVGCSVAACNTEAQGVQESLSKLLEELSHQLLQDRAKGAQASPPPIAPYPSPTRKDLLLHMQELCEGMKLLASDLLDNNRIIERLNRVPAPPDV
In words: Inhibition of IKK-epsilon (unknown origin) using 5FAM-AKELDQGSLCTpSFVGTLQ-NH2 as substrate by microfluidic mobility shift assay. In short, it runs like this: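 Recombinant IKK-ε (4 nM) in HEPES buffer with 1.5 µM 5FAM-labelled peptide substrate, ATP at its K_M, and 10 mM MgCl2. The 10-point titration used half-log serial dilutions. Reactions ran at room temperature for a set time, were quenched with EDTA-containing HEPES, and were read by microfluidic mobility shift. Percent inhibition came from the ratio of phosphorylated to total peptide.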

In test [2] the target is T2, Serine/threonine-protein kinase TBK1 (Homo sapiens, UniProt Q9UHD2).
T2 sequence (Q9UHD2 whole entry): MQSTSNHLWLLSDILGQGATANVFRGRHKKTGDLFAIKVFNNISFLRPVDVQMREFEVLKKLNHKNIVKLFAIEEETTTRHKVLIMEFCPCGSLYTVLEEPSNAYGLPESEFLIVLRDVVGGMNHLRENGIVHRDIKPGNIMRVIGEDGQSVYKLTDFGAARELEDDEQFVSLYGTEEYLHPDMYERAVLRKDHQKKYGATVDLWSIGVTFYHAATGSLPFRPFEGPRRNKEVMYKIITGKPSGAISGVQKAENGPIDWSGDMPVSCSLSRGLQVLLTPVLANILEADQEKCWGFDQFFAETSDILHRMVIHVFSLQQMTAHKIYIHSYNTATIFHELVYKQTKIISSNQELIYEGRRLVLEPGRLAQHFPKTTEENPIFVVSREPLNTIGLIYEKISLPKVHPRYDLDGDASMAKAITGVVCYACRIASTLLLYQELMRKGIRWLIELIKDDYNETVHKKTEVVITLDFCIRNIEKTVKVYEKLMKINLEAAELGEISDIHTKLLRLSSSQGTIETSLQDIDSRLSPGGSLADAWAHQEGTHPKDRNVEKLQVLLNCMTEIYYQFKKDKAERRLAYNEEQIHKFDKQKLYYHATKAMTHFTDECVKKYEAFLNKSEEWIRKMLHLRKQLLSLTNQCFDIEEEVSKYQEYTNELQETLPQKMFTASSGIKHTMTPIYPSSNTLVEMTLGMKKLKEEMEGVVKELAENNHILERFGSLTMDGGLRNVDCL
In words: Inhibition of recombinant full-length TBK1 (unknown origin) using CK1tide as substrate by microfluidic mobility shift assay.

For test [3], the target named is T2, Serine/threonine-protein kinase TBK1. In words: Inhibition of TBK1 in HEK293 cells after 4.5 hrs by ISRE-luciferase reporter gene assay in presence of poly I:C. It counts as cell-based. (In general: A reporter such as luciferase makes a cellular process visible.)
The target of test [4] is Cyclin-dependent kinase 2 (Homo sapiens, UniProt P24941). In words: Inhibition of CDK2 (unknown origin).
The target of test [5] is Aurora kinase B (Homo sapiens, UniProt Q96GD4). In words: Inhibition of aurora B (unknown origin).

pIC50: −log10 of the molar value.

For orientation: pIC50 means the IC50 on a negative log10 scale, so that one unit is a factor of ten.

Sequence of Aurora kinase B (Q96GD4 whole entry): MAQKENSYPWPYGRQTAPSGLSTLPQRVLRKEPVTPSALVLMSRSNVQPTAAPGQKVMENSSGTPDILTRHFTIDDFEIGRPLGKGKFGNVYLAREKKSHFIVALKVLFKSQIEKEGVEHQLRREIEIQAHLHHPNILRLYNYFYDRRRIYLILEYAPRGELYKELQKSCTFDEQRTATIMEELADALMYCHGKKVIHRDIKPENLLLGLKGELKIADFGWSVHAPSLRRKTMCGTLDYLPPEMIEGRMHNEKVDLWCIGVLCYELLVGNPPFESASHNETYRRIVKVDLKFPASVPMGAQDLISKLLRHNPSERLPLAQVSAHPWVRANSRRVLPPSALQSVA

In the case of `COc1ccc(-c2nc3ncc(-c4csc(C(=O)O)c4)cc3[nH]2)cc1`, the negative-log IC50 (pIC50) was 6.94 in test [1], 7.31 in test [2] and less than 4.52 in test [3].

For the molecule `CNC(=O)c1cc(-c2cnc3nc(-c4ccc(OC)cc4)[nH]c3c2)cs1`, the pIC50 is 5.59 in test [1], 6.69 in test [2] and 6.07 in test [3].

As for `CNc1c(-c2ccc(C(=O)O)s2)cnc2[nH]c(-c3ccc(OC)cc3)nc12`, the results for the negative-log IC50 (pIC50) in test [1] and in test [2] were 5.48 and 5.98, respectively.

`COc1ccc(-c2nc3c(OCCCNC(=O)C4CCCC4)c(-c4csc(C(=O)O)c4)cnc3[nH]2)cc1`: the pIC50 in test [1] was 5.96; in test [4], less than 4.52; in test [5], 5.89; in test [2] it was 6.34; in test [3] it was less than 5.52.

As for `COc1ccc(-c2nc3c(NCCCNC(=O)C4CCCC4)c(C(N)=S)cnc3[nH]2)cc1`, the pIC50 was 6.35 in test [1]; less than 4.52 in test [4]; 6.05 in test [5]; 7.34 in test [2]; 6.78 in test [3].

Consider `COc1ccc(-c2nc3cc(-c4csc(C(N)=O)c4)cnc3[nH]2)cc1`, for which the pIC50 in test [1] was 6.69; in test [4] it was 6.01; in test [5], 5.64; in test [2], 7.52; in test [3], 6.57.

As to `COc1ccc(-c2nc3c(OCCCNC(=O)C4CCCC4)c(Br)cnc3[nH]2)cc1`, the negative-log IC50 (pIC50) in test [1] is less than 4.52; in test [4], less than 4.52; in test [5], 6.81; in test [2], 6.12.

In the case of `CCC(C)CNC(=O)c1cc(-c2cnc3[nH]c(-c4ccc(OC)cc4)nc3c2)cs1` (stereo not given), the pIC50 in test [1] is 5.96; in test [4], less than 4.52; in test [5] it was 5.55; in test [2], 6.66; in test [3], 7.05.

Consider `COc1ccc(-c2nc3cc(-c4csc(C(C)=O)c4)cnc3[nH]2)cc1`, for which the pIC50 in test [1] is 5.17; in test [4] it was less than 4.52; in test [5] it was 4.92; in test [2], 6.19; in test [3], 5.75.

On to `COc1ccc(-c2nc3cc(-c4csc(C(=O)NCC(C)(C)CO)c4)cnc3[nH]2)cc1`, for which the pIC50 in test [1] was 6.48; in test [4] it was less than 4.52; in test [5], 5.77; in test [2], 7.00; in test [3] it was 6.87.

Turning to `COc1ccc(-c2nc3c(NCCCNC(=O)C4CCCC4)c(-c4nc(C(=O)NCC(C)C)cs4)cnc3[nH]2)cc1`, the pIC50 was 5.49 in test [1]; less than 4.52 in test [4]; 5.61 in test [5]; 6.41 in test [2]; 6.89 in test [3].

In the case of `COc1ccc(-c2nc3c(NCCCNC(=O)C4CCCC4)c(-c4nc(C(N)=O)cs4)cnc3[nH]2)cc1`, the pIC50 in test [1] is 7.38; in test [4], 5.84; in test [5], 6.55; in test [2], 8.05; in test [3] it was 8.15.

`COc1ccc(-c2nc3cc(-c4cc(C(=O)O)cs4)cnc3[nH]2)cc1`: the figures for the pIC50 in test [1], in test [2] and in test [3] were 6.40, 6.89 and less than 4.52, respectively.

For the molecule `COc1cc2ncn(-c3cc(OCc4ccccc4S(C)(=O)=O)c(C#N)s3)c2cc1OC` [GSK-319347A], the pIC50 in test [1] was 6.33; in test [4] it was less than 4.52; in test [5], less than 5.27; in test [2], 7.03; in test [3], 7.14.

In the case of `O=C(O)c1ccc(-c2cnc3nc(-c4ccc(OCCN5CCCCC5)cc4)[nH]c3c2)cc1`, the pIC50 in test [2] was 6.07.

With `CNc1c(-c2ccc(C(=O)O)cc2)cnc2nc(-c3ccc(OC)cc3)[nH]c12`, in test [2], the pIC50 was 5.74.

As for `COc1ccc(-c2nc3ncc(-c4ccc(C(=O)O)s4)cc3[nH]2)cc1`, the pIC50 in test [1] was 6.06; in test [2] it was 6.59; in test [3], less than 4.52.

For the molecule `COCCNC(=O)c1cc(-c2cnc3[nH]c(-c4ccc(OC)cc4)nc3c2)cs1`, the negative logarithm of the IC50 (pIC50) was 6.39 in test [1]; less than 4.52 in test [4]; 5.86 in test [5]; 7.01 in test [2]; 6.77 in test [3].

`COc1ccc(-c2nc3ncc(-c4cc(C(=O)O)co4)cc3[nH]2)cc1`: the figures for the pIC50 in test [1], in test [2] and in test [3] were 4.94, 5.98 and less than 4.52, respectively.

With `COc1ccc(-c2nc3cc(-c4csc(C#N)c4)cnc3[nH]2)cc1`, the pIC50 in test [1] and in test [2] was less than 4.52 in each case.

Regarding `COc1ccc(-c2nc3c(NCCCNC(=O)C4CCCC4)c(-c4nc(C(=O)O)cs4)cnc3[nH]2)cc1`, the pIC50 in test [1] is 6.80; in test [4], 4.87; in test [5] it was 6.52; in test [2] it was 7.44; in test [3] it was 5.66.

These data come from ChEMBL document CHEMBL3124838, “Discovery of 6-aryl-azabenzimidazoles that inhibit the TBK1/IKK-ε kinases” (Bioorg Med Chem Lett, 2014).
